Results reported in ChEMBL document CHEMBL1147844, “Acridone derivatives: design, synthesis, and inhibition of breast cancer resistance protein ABCG2” (Bioorg Med Chem, 2007).
pIC50: −log10 of the molar value.

What was measured:
[1] = molecular target: T1, Broad substrate specificity ATP-binding cassette transporter ABCG2 (Homo sapiens, UniProt Q9UNQ0); assay: Inhibition of ABCG2 expressed in HEK293 cells assessed as mitoxantrone-mediated efflux by flow cytometry; type: cell-based
T1 sequence (Q9UNQ0 whole entry): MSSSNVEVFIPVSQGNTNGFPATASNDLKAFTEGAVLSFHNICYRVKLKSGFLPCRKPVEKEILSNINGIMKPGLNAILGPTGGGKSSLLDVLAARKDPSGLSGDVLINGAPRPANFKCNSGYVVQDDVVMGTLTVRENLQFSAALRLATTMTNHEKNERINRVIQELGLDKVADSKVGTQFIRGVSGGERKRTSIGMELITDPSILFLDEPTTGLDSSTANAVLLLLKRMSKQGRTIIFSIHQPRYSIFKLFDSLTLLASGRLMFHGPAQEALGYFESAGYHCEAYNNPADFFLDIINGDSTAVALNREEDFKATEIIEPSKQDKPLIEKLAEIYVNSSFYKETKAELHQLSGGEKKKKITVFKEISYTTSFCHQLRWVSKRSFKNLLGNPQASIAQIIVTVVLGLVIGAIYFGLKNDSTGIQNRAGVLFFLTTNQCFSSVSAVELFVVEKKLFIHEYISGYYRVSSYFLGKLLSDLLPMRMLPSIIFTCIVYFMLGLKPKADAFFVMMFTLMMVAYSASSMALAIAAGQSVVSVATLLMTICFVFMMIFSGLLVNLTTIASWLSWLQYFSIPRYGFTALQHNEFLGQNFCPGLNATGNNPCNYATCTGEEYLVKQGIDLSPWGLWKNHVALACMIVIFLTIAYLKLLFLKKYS
In short: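 HEK-293 cells transfected with human wild-type (R482) ABCG2, or empty-vector control cells, loaded with 5 µmol/L mitoxantrone for 30 min at 37 °C with or without a range of inhibitor concentrations (DMSO, 0.5% final). Cells washed in PBS, then kept 1 h in substrate-free medium with the same inhibitor level. Intracellular fluorescence read by flow cytometry. 100% = control minus ABCG2-cell mean fluorescence without inhibitor. IC50 derived.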

[2] = molecular target: T1, Broad substrate specificity ATP-binding cassette transporter ABCG2; assay: Inhibition of ABCG2 expressed in HEK293 cells assessed as mitoxantrone-mediated efflux by flow cytometry relative to GF120918; type: cell-based; design: concentration or dose not given beside the values

Compound	pIC50 [1]	Inhibition [2]
COc1ccc2[nH]c3ccccc3c(=O)c2c1OC	< 4.70	
COc1cc(C(F)(F)F)cc2[nH]c3ccccc3c(=O)c12	6.11	81%
O=c1c2ccccc2[nH]c2ccc(O)cc12	< 4.70	
COc1cc(O)c2c(=O)c3ccccc3[nH]c2c1	< 4.70	
O=c1c2ccccc2[nH]c2cc(C(F)(F)F)cc(O)c12	< 4.70	
COc1ccc(CCNC(=O)c2cccc3c(=O)c4ccccc4[nH]c23)cc1OC	6.35	90.2%
COc1ccc(CCNC(=O)c2cccc3c(=O)c4ccc(OC)cc4[nH]c23)cc1	6.25	112.3%
COc1ccc2c(=O)c3cccc(C(=O)NCCc4ccc(OC)c(OC)c4)c3[nH]c2c1	5.86	94.9%
COc1cccc2[nH]c3ccccc3c(=O)c12	5.20	74%
COc1cc(OC)c2c(=O)c3ccccc3[nH]c2c1	5.10	65%
COc1ccc2[nH]c3ccccc3c(=O)c2c1	5.32	66%
COc1cc2c(cc1OC)CN(CCc1ccc(NC(=O)c3cccc4c(=O)c5cccc(OC)c5[nH]c34)cc1)CC2		100%
COc1ccc(CCNC(=O)c2cccc3c(=O)c4ccccc4[nH]c23)cc1	6.46	71.3%
O=c1c2ccccc2[nH]c2cccc(O)c12	< 4.70	
